What was measured:
MDA-MB-231 = test: Growth inhibition of human MDA-MB-231 cells after 48 hrs by SRB assay; assay type: functional; details: MDA-MB-231, 48 h
Procedure, shortened: (§1)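 NCI DTP panel cells grown in RPMI 1640 with 5% FBS and 2 mM L-glutamine, preincubated 24 h, then given five concentrations (10-fold or ½-log dilutions from DMSO stock) for 48 h at 37 °C. Cells fixed with TCA, stained with SRB, absorbance read at 515 nm, with time-zero plates as reference.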

UO-31 = test: Growth inhibition of human UO31 cells after 48 hrs by SRB assay; assay type: functional; details: UO-31, 48 h
Procedure, shortened: (§2)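 Run by the NCI Developmental Therapeutics Program: cells in RPMI 1640 with 5% FBS and 2 mM L-glutamine, plated at 5000–40,000 cells/well and grown 24 h before dosing. Drug (DMSO stock) given at five concentrations for 48 h at 37 °C, 5% CO2. Adherent cells fixed with cold TCA, stained with 0.4% SRB and read at 515 nm. GI50, TGI and LC50 taken from the time-zero, control and treated absorbances.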

KM12 = test: Growth inhibition of human KM12 cells after 48 hrs by SRB assay; assay type: functional; details: KM12, 48 h; procedure, shortened: as §1
OVCAR-3 = test: Growth inhibition of human OVCAR3 cells after 48 hrs by SRB assay; assay type: functional; details: OVCAR-3, 48 h; procedure, shortened: as §1
U-251 = test: Growth inhibition of human U251 cells after 48 hrs by SRB assay; assay type: functional; details: U-251, 48 h; procedure, shortened: as §2
HCT-116 = test: Growth inhibition of human HCT116 cells after 48 hrs by SRB assay; assay type: functional; details: HCT-116, 48 h; procedure, shortened: as §1
UACC-62 = test: Growth inhibition of human UACC62 cells after 48 hrs by SRB assay; assay type: functional; details: UACC-62, 48 h; procedure, shortened: as §2
NCI-H460 = test: Growth inhibition of human NCI-H460 cells after 48 hrs by SRB assay; assay type: functional; details: NCI-H460, 48 h; procedure, shortened: as §1
HOP-92 = test: Growth inhibition of human HOP92 cells after 48 hrs by SRB assay; assay type: functional; details: HOP-92, 48 h; procedure, shortened: as §1
MCF7 = test: Growth inhibition of human MCF7 cells after 48 hrs by SRB assay; assay type: functional; details: MCF7, 48 h; procedure, shortened: as §1
SN12C = test: Growth inhibition of human SN12C cells after 48 hrs by SRB assay; assay type: functional; procedure, shortened: as §2
OVCAR-4 = test: Growth inhibition of human OVCAR4 cells after 48 hrs by SRB assay; assay type: functional; details: OVCAR-4, 48 h; procedure, shortened: as §1
SNB-75 = test: Growth inhibition of human SNB75 cells after 48 hrs by SRB assay; assay type: functional; details: SNB-75, 48 h; procedure, shortened: as §2
COLO 205 = test: Growth inhibition of human COLO205 cells after 48 hrs by SRB assay; assay type: functional; details: COLO 205, 48 h; procedure, shortened: as §1
SNB-19 = test: Growth inhibition of human SNB19 cells after 48 hrs by SRB assay; assay type: functional; details: SNB-19, 48 h; procedure, shortened: as §2
K562 [1] = test: Growth inhibition of human K562 cells after 48 hrs by SRB assay; assay type: functional; details: K562, 48 h; procedure, shortened: as §1
UACC-257 = test: Growth inhibition of human UACC257 cells after 48 hrs by SRB assay; assay type: functional; details: UACC-257, 48 h; procedure, shortened: as §2
CAKI-1 = test: Growth inhibition of human Caki1 cells after 48 hrs by SRB assay; assay type: functional; details: CAKI-1, 48 h; procedure, shortened: as §1
SK-MEL-2 = test: Growth inhibition of human SK-MEL-2 cells after 48 hrs by SRB assay; assay type: functional; details: SK-MEL-2, 48 h; procedure, shortened: as §2
OVCAR-5 = test: Growth inhibition of human OVCAR5 cells after 48 hrs by SRB assay; assay type: functional; details: OVCAR-5, 48 h; procedure, shortened: as §1
A498 = test: Growth inhibition of human A498 cells after 48 hrs by SRB assay; assay type: functional; details: A498, 48 h; procedure, shortened: as §1
ACHN = test: Growth inhibition of human ACHN cells after 48 hrs by SRB assay; assay type: functional; procedure, shortened: as §1
SW-620 = test: Growth inhibition of human SW620 cells after 48 hrs by SRB assay; assay type: functional; details: SW-620, 48 h; procedure, shortened: as §2
HCC 2998 = test: Growth inhibition of human HCC2998 cells after 48 hrs by SRB assay; assay type: functional; details: HCC 2998, 48 h; procedure, shortened: as §1
LOX IMVI = test: Growth inhibition of human LOXIMVI cells after 48 hrs by SRB assay; assay type: functional; procedure, shortened: as §1
DU-145 = test: Growth inhibition of human DU145 cells after 48 hrs by SRB assay; assay type: functional; details: DU-145, 48 h; procedure, shortened: as §1
Malme-3M = test: Growth inhibition of human MALME-3M cells after 48 hrs by SRB assay; assay type: functional; procedure, shortened: as §1
K562 [2] = test: Growth inhibition of human K562 cells after 48 hrs by trypan blue assay; assay type: functional, cell-based; details: K562, 48 h
TK-10 = test: Growth inhibition of human TK10 cells after 48 hrs by SRB assay; assay type: functional; details: TK-10, 48 h; procedure, shortened: as §2
PC-3 = test: Growth inhibition of human PC3 cells after 48 hrs by SRB assay; assay type: functional; details: PC-3, 48 h; procedure, shortened: as §1
NCI-H522 = test: Growth inhibition of human NCI-H522 cells after 48 hrs by SRB assay; assay type: functional; details: NCI-H522, 48 h; procedure, shortened: as §1
HCT-15 = test: Growth inhibition of human HCT15 cells after 48 hrs by SRB assay; assay type: functional; details: HCT-15, 48 h; procedure, shortened: as §1
HOP-62 = test: Growth inhibition of human HOP62 cells after 48 hrs by SRB assay; assay type: functional; details: HOP-62, 48 h; procedure, shortened: as §1
T47D = test: Growth inhibition of human T47D cells after 48 hrs by SRB assay; assay type: functional; procedure, shortened: as §2
K562 [3] = test: Antiproliferative activity against human K562 cells at 10 uM after 48 hrs by trypan blue assay; assay type: functional; details: K562, 48 h, read-out: GI
SF-268 = test: Growth inhibition of human SF268 cells after 48 hrs by SRB assay; assay type: functional; details: SF-268, 48 h; procedure, shortened: as §1
OVCAR-8 = test: Growth inhibition of human OVCAR8 cells after 48 hrs by SRB assay; assay type: functional; details: OVCAR-8, 48 h; procedure, shortened: as §1
SK-MEL-28 = test: Growth inhibition of human SK-MEL-28 cells after 48 hrs by SRB assay; assay type: functional; details: SK-MEL-28, 48 h; procedure, shortened: as §2
SK-MEL-5 = test: Growth inhibition of human SK-MEL-5 cells after 48 hrs by SRB assay; assay type: functional; details: SK-MEL-5, 48 h; procedure, shortened: as §2
NCI-H226 = test: Growth inhibition of human NCI-H226 cells after 48 hrs by SRB assay; assay type: functional; details: NCI-H226, 48 h; procedure, shortened: as §1
A549 = test: Growth inhibition of human A549 cells after 48 hrs by SRB assay; assay type: functional; details: A549, 48 h; procedure, shortened: as §1
MDA-MB-435 = test: Growth inhibition of human MDA-MB-435 cells after 48 hrs by SRB assay; assay type: functional; details: MDA-MB-435, 48 h; procedure, shortened: as §1
HL-60 = test: Growth inhibition of human HL60 cells after 48 hrs by SRB assay; assay type: functional; details: HL-60, 48 h; procedure, shortened: as §1
IGROV-1 = test: Growth inhibition of human IGROV1 cells after 48 hrs by SRB assay; assay type: functional; details: IGROV-1, 48 h; procedure, shortened: as §1
CCRF-CEM = test: Growth inhibition of human CCRF-CEM cells after 48 hrs by SRB assay; assay type: functional; procedure, shortened: as §1
EKVX = test: Growth inhibition of human EKVX cells after 48 hrs by SRB assay; assay type: functional; procedure, shortened: as §1
NCI-H23 = test: Growth inhibition of human NCI-H23 cells after 48 hrs by SRB assay; assay type: functional; details: NCI-H23, 48 h; procedure, shortened: as §1
HT-29 = test: Growth inhibition of human HT-29 cells after 48 hrs by SRB assay; assay type: functional; details: HT-29, 48 h; procedure, shortened: as §1
BT-549 = test: Growth inhibition of human BT549 cells after 48 hrs by SRB assay; assay type: functional; details: BT-549, 48 h; procedure, shortened: as §1
M14 = test: Growth inhibition of human M14 cells after 48 hrs by SRB assay; assay type: functional; details: M14, 48 h; procedure, shortened: as §1
NCI/ADR-RES = test: Growth inhibition of human NCI/ADR-RES cells after 48 hrs by SRB assay; assay type: functional; procedure, shortened: as §1
[4] = Growth inhibition of human Hs 578T cells after 48 hrs by SRB assay; assay type: functional; procedure, shortened: as §1
SF-295 = test: Growth inhibition of human SF295 cells after 48 hrs by SRB assay; assay type: functional; details: SF-295, 48 h; procedure, shortened: as §1
MOLT-4 = test: Growth inhibition of human MOLT4 cells after 48 hrs by SRB assay; assay type: functional; details: MOLT-4, 48 h; procedure, shortened: as §1
786-0 = test: Growth inhibition of human 786-0 cells after 48 hrs by SRB assay; assay type: functional; details: 786-0, 48 h; procedure, shortened: as §1
MDA-MB-468 = test: Growth inhibition of human MDA-MB-468 cells after 48 hrs by SRB assay; assay type: functional; details: MDA-MB-468, 48 h; procedure, shortened: as §1
SK-OV-3 = test: Growth inhibition of human SKOV3 cells after 48 hrs by SRB assay; assay type: functional; details: SK-OV-3, 48 h; procedure, shortened: as §2
SF-539 = test: Growth inhibition of human SF539 cells after 48 hrs by SRB assay; assay type: functional; details: SF-539, 48 h; procedure, shortened: as §1

In the case of Cc1ccc(NC(=O)/C=C/c2ccccc2)c(C(N)=O)c1, the GI50 (MDA-MB-231) is reported as 7.26 µM, the GI50 (UO-31) is reported as 9.62 µM and the GI50 (KM12) is reported as 2.94 µM. It also gave a GI50 (OVCAR-3) of 2.18 µM, a GI50 (U-251) of 4.13 µM and a GI50 (HCT-116) of 3.2 µM. The GI50 (UACC-62) was 3.77 µM, the GI50 (NCI-H460) was 3.59 µM and the GI50 (HOP-92) was 11.4 µM. The GI50 (MCF7) was 3.48 µM, the GI50 (SN12C) was 9.63 µM and the GI50 (OVCAR-4) was 11.4 µM. The GI50 (SNB-75) was 3.18 µM, the GI50 (COLO 205) was 1.84 µM and the GI50 (SNB-19) was 5.69 µM. For the same molecule, the GI50 (K562 [1]) was 1.11 µM, the GI50 (UACC-257) was 17 µM and the GI50 (CAKI-1) was 8.92 µM. For the same molecule, the GI50 (SK-MEL-2) was 4.75 µM, the GI50 (OVCAR-5) was 8.2 µM and the GI50 (A498) was 5.56 µM. The GI50 (ACHN) was 13.5 µM, the GI50 (SW-620) was 3.3 µM and the GI50 (HCC 2998) was 6.45 µM. For the same molecule, the GI50 (LOX IMVI) was 7.65 µM, the GI50 (DU-145) was 3.66 µM and the GI50 (Malme-3M) was 7.59 µM. The IC50 (K562 [2]) was 5.5 µM, the GI50 (TK-10) was 25.8 µM and the GI50 (PC-3) was 3.97 µM. It also gave a GI50 (NCI-H522) of 2.83 µM, a GI50 (HCT-15) of 3.77 µM and a GI50 (HOP-62) of 7.74 µM. For the same molecule, the GI50 (T47D) was 4.2 µM, the inhibition of growth at 10 µM (K562 [3]) was 65.4% and the GI50 (SF-268) was 10.9 µM. For the same molecule, the GI50 (OVCAR-8) was 7.49 µM, the GI50 (SK-MEL-28) was 5.24 µM and the GI50 (SK-MEL-5) was 1.01 µM. For the same molecule, the GI50 (NCI-H226) was 7.28 µM, the GI50 (A549) was 5.81 µM and the GI50 (MDA-MB-435) was 0.66 µM. The GI50 (HL-60) was 1.77 µM, the GI50 (IGROV-1) was 4.37 µM and the GI50 (CCRF-CEM) was 2.36 µM. For the same molecule, the GI50 (EKVX) was 5.18 µM, the GI50 (NCI-H23) was 3.38 µM and the GI50 (HT-29) was 2.31 µM. It also gave a GI50 (BT-549) of 4.88 µM, a GI50 (M14) of 2.35 µM and a GI50 (NCI/ADR-RES) of 2.79 µM. It also gave a GI50 [4] of 1.94 µM, a GI50 (SF-295) of 3.14 µM and a GI50 (MOLT-4) of 3.56 µM. It also gave a GI50 (786-0) of 4 µM, a GI50 (MDA-MB-468) of 3.12 µM and a GI50 (SK-OV-3) of 2.79 µM. For the same molecule, the GI50 (SF-539) was 2.05 µM.
